Results on two compounds are retold here after PMC6314479 (Nature chemical biology, 2017).

pIC50: −log10 of the molar value.

For data set [1], the system named is USP10. The data set is described as follows: Competitive activity-based protein profiling with HA-Ub-VS in cells. Type of data set: cell-based. Conditions: lysates from live treated cells (Ba/F3-FLT3-ITD, MOLM14).
In a further data set the test system is wt FLT3. The data set is described as follows: FLT3 protein levels in Ba/F3-wtFLT3 cells. Type of data set: cell-based, murine.
The next data set concerns Beclin-1. The data set is described as follows: Beclin-1 and FLT3 protein levels. Type of data set: cell-based.
The test system of data set [2] is Ba/F3-FLT3-ITD and Ba/F3-FLT3-D835Y cells. The data set is described as follows: Proliferation of mutant FLT3-positive Ba/F3 cells. The class given is cell-based, murine.
The next data set has as its system FLT3-ITD. The data set is described as follows: FLT3 degradation in FLT3-ITD positive AML lines. To be noted: MOLM13-luc+ and MOLM14, 20 μM. The class given is cell-based, human.
In data set [3] the test system is FLT3-ITD positive primary AML patient cells and primagraft cells. The data set is described as follows: Ex vivo treatment of AML patient samples and primagrafts. Type of data set: cell-based, human. To be noted: 21 hours, 20 μM.
The target in data set [4] is USP10 (Homo sapiens, UniProt Q14694). The data set is described as follows: MALDI-TOF DUB assay with diubiquitin as substrate, dose response. Type of data set: biochemical. Conditions: read-out: USP10 IC50. A digest of the protocol:
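Human USP10 was freshly diluted in 40mM Tris–HCl pH 7.6, 5mM DTT, 0.005% BSA and pre-incubated with test compound for 30 min at room temperature. Di-ubiquitin topoisomers (K63, K48, K11, M1) at 1.5 μM were added, incubated 30 min at room temperature, then stopped with TFA at 2% (v/v) final. Cleavage was read by MALDI-TOF.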

In data set [5] the test system is Ba/F3-FLT3-ITD-luc+ cells. The data set is described as follows: Non-invasive in vivo bioluminescence model of leukemia.
Data set [6] has as its system FLT3-ITD+, D835Y+ AML primagraft. The data set is described as follows: AML primagraft study in NSG mice. The class given is in vivo. A digest of the protocol:
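Primagraft mice got the test compound at 15 mg/kg IP once daily (n=3) or vehicle (n=3). Dosing began once disease was detectable by flow cytometry and ran for 21 days. Body weight was followed to judge tolerability.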

Where [7] appears, read: 50 mg/kg twice daily IP, 4 days, pilot study.

Sequence of USP10 (Homo sapiens, UniProt Q14694) (Q14694 whole entry): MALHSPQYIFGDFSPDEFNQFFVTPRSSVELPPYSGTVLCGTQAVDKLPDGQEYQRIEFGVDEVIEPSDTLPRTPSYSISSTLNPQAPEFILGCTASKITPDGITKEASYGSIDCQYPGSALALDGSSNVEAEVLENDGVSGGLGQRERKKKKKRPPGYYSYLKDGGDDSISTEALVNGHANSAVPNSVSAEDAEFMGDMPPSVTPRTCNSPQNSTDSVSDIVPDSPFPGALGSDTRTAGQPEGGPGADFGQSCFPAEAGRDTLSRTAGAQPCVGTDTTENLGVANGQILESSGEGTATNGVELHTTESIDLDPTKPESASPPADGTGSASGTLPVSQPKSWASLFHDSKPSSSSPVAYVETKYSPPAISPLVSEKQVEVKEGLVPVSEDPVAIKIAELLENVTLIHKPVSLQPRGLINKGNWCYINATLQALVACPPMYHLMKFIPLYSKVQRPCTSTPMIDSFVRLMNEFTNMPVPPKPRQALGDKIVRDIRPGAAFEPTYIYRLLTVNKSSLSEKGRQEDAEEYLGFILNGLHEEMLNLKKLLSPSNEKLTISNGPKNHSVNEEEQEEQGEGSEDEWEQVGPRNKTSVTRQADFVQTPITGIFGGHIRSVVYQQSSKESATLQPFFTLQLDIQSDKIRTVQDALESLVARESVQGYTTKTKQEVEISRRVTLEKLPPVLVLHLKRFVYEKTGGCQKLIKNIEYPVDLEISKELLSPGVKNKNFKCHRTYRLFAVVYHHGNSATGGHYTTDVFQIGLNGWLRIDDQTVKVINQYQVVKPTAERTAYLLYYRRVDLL

In general, pIC50 refers to −log10 of the IC50, conventionally taken in molar units. As for HBX19818, in the data set on USP10 [1], the “inhibitor concentration blocking USP10 labeling by HA-Ub-VS” value is listed as “low micromolar range”. Also, the FLT3 protein levels entry in the data set on wt FLT3 is on record as “unchanged”. Further, the “protein levels of Beclin-1 and FLT3” value in the data set on Beclin-1 (20 μM, Ba/F3-FLT3-ITD and MOLM14 cells) is given as “strongly decreased”. The “EC50 for inhibition of proliferation” value in data set [2] is given as “single digit micromolar range”. For the same compound, in the data set on FLT3-ITD, the FLT3 degradation result is given as “strongly induced FLT3 degradation”. Also, the “FLT3 levels via immunoblotting” value in data set [3] was “strong reduction in FLT3”. In addition, on USP10 [4], the pIC50 was 4.85.

With `CC(=O)c1cc([N+](=O)[O-])c(Sc2ccc(F)cc2F)s1` [P22077], the FLT3 protein levels result with wt FLT3 was “unchanged”. Also, in the data set on Beclin-1 (10 μM, MOLM14 cells), the “protein levels of Beclin-1” value was “strongly decreased”. Moreover, the “leukemia burden compared to vehicle (in vivo bioluminescence)” value in data set [5] (50 mg/kg IP twice daily or oral gavage once daily, 4–6 days of treatment) was “statistically significant decrease”. Besides, in [5] (setting [7]), the “lower percentage of FLT3 expression in bone marrow vs vehicle (flow cytometry)” value is given as “approximately 2 fold” and the “reduction in luciferase-positive signal in bone marrow vs vehicle” value was “approximately 2 fold”. In addition, the “difference in weight vs vehicle-treated mice” value in data set [5] (treated for up to 11 days) is listed as “no significant difference”. Also, the “FLT3 signal in mouse bone marrow lysates (immunoblot)” value in data set [6] (15 mg/kg IP 1X daily, 21 days) is recorded as “undetectable”. The tolerability entry in data set [6] (15mg/kg, 21 day treatment) is on record as “generally well tolerated”. Besides, the average weight loss in data set [6] (15mg/kg, 21 days, same for vehicle-treated) fell in the range of 2 to 3 g. For the same compound, the FLT3 degradation entry in the data set with FLT3-ITD is given as “strongly induced FLT3 degradation”. Further, in [3], the “FLT3 levels via immunoblotting” value was “strong reduction in FLT3”. Besides, on USP10 [4], the pIC50 is 5.22.
